# Assay results from different studies.
# Lines come from different studies, so protocols differ.
# Action: inhibitor
# USP51: Ubiquitin carboxyl-terminal hydrolase 51 (USP51, Homo sapiens, UniProt Q70EK9)
# DRD3: D(3) dopamine receptor (DRD3, Homo sapiens, UniProt P35462)
# SLC6A3: Sodium-dependent dopamine transporter (SLC6A3, Homo sapiens, UniProt Q01959)
# CA12: Carbonic anhydrase 12 (CA12, Homo sapiens, UniProt O43570)
Compound,target,effect on,technique,cells,tested at,inhibition
COc1ccc(-c2oc3c(CC=C(C)C)c(O[C@@H]4O[C@H](CO)[C@@H](O)[C@H](O)[C@H]4O)cc(O)c3c(=O)c2O[C@@H]2O[C@@H](C)[C@H](O)[C@@H](O)[C@H]2O)cc1,USP51,enzyme activity,,,5 µM,7%
O=C(CCN1CCC(O)(c2ccc(F)cc2)C1)c1ccc2c(c1)OCCO2 (stereo not shown),DRD3,enzyme activity,,,10 µM,9%
Fc1ccc(C(c2ccc(F)cc2)c2nnnn2CCCCN2CCC(Cc3ccc(Cl)c(Cl)c3)CC2)cc1,SLC6A3,transporter uptake,,HEK293,1 µM,68.9%
NS(=O)(=O)c1ccc(CCNCc2cccc3ccccc23)cc1,DRD3,enzyme activity,,,10 µM,39.3%
CCOC(=O)C1CSc2[nH]c(=O)sc2C1c1cn(-c2ccccc2)nc1-c1ccc(OC)cc1 (stereo not shown),CA12,enzyme activity,absorbance,,0.1 µM,37.6%
CCN(c1cc(C#CCN2CCOCC2)cc(C(=O)NCc2c(C)cc(C)[nH]c2=O)c1C)[C@H]1CC[C@H](N(C)CCOC)CC1,"Protein arginine N-methyltransferase 1 (PRMT1, Homo sapiens, UniProt Q99873)",enzyme activity,,,1 µM,10%
CC(C)(COP(=O)(O)OP(=O)(O)OC[C@H]1O[C@@H](n2cnc3c(N)ncnc32)[C@H](O)[C@@H]1OP(=O)(O)O)[C@@H](O)C(=O)NCCC(=O)NCCS,"Histone acetyltransferase KAT2A (KAT2A, Homo sapiens, UniProt Q92830)",enzyme activity,mobility shift,,10 µM,29%
C=C1C[C@@]2(O)O[C@@]3(C[C@H]2C(C)C)[C@@H](C)CC[C@@H]13,USP51,enzyme activity,,,5 µM,11%
c1ccc(CCC2CCN(CCCn3nnnc3C(c3ccccc3)c3ccccc3)CC2)cc1,SLC6A3,transporter uptake,,HEK293,1 µM,68.3%
N#CC1CSc2[nH]c(=O)sc2C1c1cn(-c2ccccc2)nc1-c1ccc(Br)cc1 (stereo not shown),CA12,enzyme activity,absorbance,,10 µM,84.7%
Cc1ccccc1N1CCN(CCCCN2C(=O)C3CCCN3C2=O)CC1 (stereo not shown),DRD3,enzyme activity,,,10 µM,47.3%
CCOC(=O)C1CSc2[nH]c(=O)sc2C1c1cn(-c2ccccc2)nc1-c1ccc(C)cc1 (stereo not shown),CA12,enzyme activity,absorbance,,0.1 µM,28%
Clc1ccc(C(c2ccccc2)c2nnnn2CCCCN2CCN(CCCc3ccccc3)CC2)cc1 (stereo not shown),SLC6A3,transporter uptake,,HEK293,1 µM,81.6%
Cc1ccccc1OCC(O)CN1CCN(CC(O)COc2ccccc2C)CC1 (stereo not shown),DRD3,enzyme activity,,,10 µM,-12.1%
O=C(CO)[C@@H](O)[C@H](O)[C@H](O)CO,USP51,enzyme activity,,,5 µM,97%
CCOC(=O)C1CSc2[nH]c(=O)sc2C1c1cn(-c2ccccc2)nc1-c1ccc(Br)cc1 (stereo not shown),CA12,enzyme activity,absorbance,,0.1 µM,31.5%
O=C(O)CC(O)C(=O)O (stereo not shown),USP51,enzyme activity,,,5 µM,31%
Cc1cc(C)cc(NC(=O)CN2CCN(C(=O)c3ccco3)CC2)c1,DRD3,enzyme activity,,,10 µM,-32.1%
O=c1ccc2cc3ccoc3cc2o1,USP51,enzyme activity,,,5 µM,0%
CNc1cc(Oc2cc(C(=O)Nc3cc(N4CCN(C)CC4)cc(C(F)(F)F)c3)ccc2C)ncn1,"Serine/threonine-protein kinase ATR (ATR, Homo sapiens, UniProt Q13535)",target engagement in cells,chemoproteomics,Huh-7,1 µM,-18%
Nc1[nH]cnc2ncnc1-2,USP51,enzyme activity,,,5 µM,33%
CCOc1ccc(CNCC(O)c2ccccc2)cc1Br (stereo not shown),DRD3,enzyme activity,,,10 µM,11.4%
